# In ChEMBL document CHEMBL4196177, “Synthesis, Evaluation, and Structure-Activity Relationship Study of Lanosterol Derivatives To Reverse Mutant-Crystallin-Induced Protein Aggregation” (J Med Chem, 2018):
# Calls of active or inactive are those of the source. No cut-off for these calls is given here.
# Legend:
# Type in all cases: cell-based
# [1] = system: T1, Alpha-crystallin B chain (Homo sapiens), P02511 [R120G]; test: Inhibition of alpha-crystallin B R120G mutant (unknown origin)-induced intracellular protein aggregation expressed in human HeLa cells at 4 uM incubated for 6 to 8 hrs by fluorescence microscopy relative to untreated control
# T1 sequence (whole entry): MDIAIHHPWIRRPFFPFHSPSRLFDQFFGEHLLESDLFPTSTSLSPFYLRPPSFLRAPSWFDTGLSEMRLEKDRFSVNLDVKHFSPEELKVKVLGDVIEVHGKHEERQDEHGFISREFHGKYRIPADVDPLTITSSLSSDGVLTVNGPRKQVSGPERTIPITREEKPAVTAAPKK
# Outline: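 Cells were transfected with mutant crystallin constructs using Lipofectamine 2000 and cultured for 16 h until the overexpressed mutants formed aggregates. Compounds were then added to the culture medium and incubated for 6~8 h. Aggregate dissolution was scored by fluorescence microscopy. For αB R120G, % inhibition at 0.4 and 4 µM was calculated against DMSO-treated cells; values are mean ± error.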
# [2] = system: T2, Gamma-crystallin C (Homo sapiens), P07315 [G129C]; test: Inhibition of gamma-crystallin C G129C mutant (unknown origin)-induced intracellular protein aggregation expressed in human HeLa cells or HLE-B3 cells at 4 uM incubated for 6 to 8 hrs by fluorescence microscopy relative to untreated control
# T2 sequence (whole entry): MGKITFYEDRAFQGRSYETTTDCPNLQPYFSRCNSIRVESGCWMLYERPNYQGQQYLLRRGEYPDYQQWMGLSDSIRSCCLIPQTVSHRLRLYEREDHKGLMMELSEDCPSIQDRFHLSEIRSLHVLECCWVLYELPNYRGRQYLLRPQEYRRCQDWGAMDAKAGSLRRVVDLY
# Outline: (§1)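 Cells were transfected with mutant crystallin and incubated 16 h to overexpress it and form aggregates. Compounds were then added to the medium for 6~8 h. Aggregates were scored by fluorescence microscopy, and percent inhibition was calculated against DMSO-treated cells.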
# [3] = system: T3, Alpha-crystallin A chain (Homo sapiens), P02489 [Y118D]; test: Inhibition of alpha-crystallin A Y118D mutant (unknown origin)-induced intracellular protein aggregation expressed in human HeLa cells or HLE-B3 cells at 4 uM incubated for 6 to 8 hrs by fluorescence microscopy relative to untreated control; outline: as §1
# T3 sequence (whole entry): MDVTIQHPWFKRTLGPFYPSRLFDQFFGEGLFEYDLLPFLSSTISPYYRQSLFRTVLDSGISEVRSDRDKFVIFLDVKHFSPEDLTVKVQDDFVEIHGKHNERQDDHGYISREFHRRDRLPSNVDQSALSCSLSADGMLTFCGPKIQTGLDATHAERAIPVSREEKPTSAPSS
# [4] = system: T4, Gamma-crystallin D (Homo sapiens), P07320 [W43R]; test: Inhibition of gamma-crystallin D W43R mutant (unknown origin)-induced intracellular protein aggregation expressed in human HeLa cells or HLE-B3 cells at 4 uM incubated for 6 to 8 hrs by fluorescence microscopy relative to untreated control; outline: as §1
# T4 sequence (whole entry): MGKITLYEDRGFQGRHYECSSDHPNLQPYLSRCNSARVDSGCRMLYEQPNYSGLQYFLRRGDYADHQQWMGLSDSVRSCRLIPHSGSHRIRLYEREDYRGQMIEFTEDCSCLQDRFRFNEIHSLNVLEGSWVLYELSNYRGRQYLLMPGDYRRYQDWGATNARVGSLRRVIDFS
# [5] = system: T5, Beta-crystallin B2 (Homo sapiens), P43320 [V187E]; test: Inhibition of beta-crystallin B2 V187E mutant (unknown origin)-induced intracellular protein aggregation expressed in human HeLa cells or HLE-B3 cells at 4 uM incubated for 6 to 8 hrs by fluorescence microscopy relative to untreated control; outline: as §1
# T5 sequence (whole entry): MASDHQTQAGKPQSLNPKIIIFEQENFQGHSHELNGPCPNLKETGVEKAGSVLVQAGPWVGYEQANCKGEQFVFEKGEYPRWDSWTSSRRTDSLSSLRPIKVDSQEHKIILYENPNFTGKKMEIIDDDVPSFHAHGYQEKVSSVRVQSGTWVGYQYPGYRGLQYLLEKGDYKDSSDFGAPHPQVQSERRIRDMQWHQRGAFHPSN
# [6] = system: T5, Beta-crystallin B2 (Homo sapiens), P43320 [V187E]; test: Inhibition of beta-crystallin B2 V187E mutant (unknown origin)-induced cytotoxicity in human HeLa cells assessed as increase in cell viability at 0.04 to 4 uM incubated for 12 hrs by CCK8 assay
# [7] = system: T5, Beta-crystallin B2 (Homo sapiens), P43320 [V187E]; test: Inhibition of beta-crystallin B2 V187E mutant (unknown origin)-induced cytotoxicity in human HLE-B3 cells assessed as increase in cell viability at 0.04 to 4 uM incubated for 12 hrs by CCK8 assay
# [8] = system: T2, Gamma-crystallin C (Homo sapiens), P07315 [G129C]; test: Inhibition of gamma-crystallin C G129C mutant (unknown origin)-induced cytotoxicity in human HLE-B3 cells assessed as increase in cell viability at 0.04 to 4 uM incubated for 12 hrs by CCK8 assay
# [9] = Toxicity in human HLE-B3 cells transfected with peGFP-N1 assessed as reduction in cell viability of at 0.04 to 4 uM incubated for 12 hrs by CCK8 assay
# [10] = system: T2, Gamma-crystallin C (Homo sapiens), P07315 [G129C]; test: Inhibition of gamma-crystallin C G129C mutant (unknown origin)-induced cytotoxicity in human HeLa cells assessed as increase in cell viability at 0.04 to 4 uM incubated for 12 hrs by CCK8 assay
# HeLa = test: Toxicity in human HeLa cells transfected with peGFP-N1 assessed as reduction in cell viability of at 0.04 to 4 uM incubated for 12 hrs by CCK8 assay
# [11] = system: T1, Alpha-crystallin B chain (Homo sapiens), P02511 [R120G]; test: Inhibition of alpha-crystallin B R120G mutant (unknown origin)-induced cytotoxicity in human HLE-B3 cells assessed as increase in cell viability at 0.04 to 4 uM incubated for 12 hrs by CCK8 assay
# [12] = system: T1, Alpha-crystallin B chain (Homo sapiens), P02511 [R120G]; test: Inhibition of alpha-crystallin B R120G mutant (unknown origin)-induced cytotoxicity in human HeLa cells assessed as increase in cell viability at 0.04 to 4 uM incubated for 12 hrs by CCK8 assay
structure (smiles),measurement,setting,value
N[C@@H](CCC(=O)N[C@@H](CS)C(=O)NCC(=O)O)C(=O)O,inhibition,[1],inactive
O=C(O)c1cc(O)c2c3nc4ccccc4oc-3cc(=O)c2n1,inhibition,[1],inactive
CC(C)=CCC[C@@H](C)[C@H]1CC[C@@]2(C)C3=C(CC[C@]12C)[C@@]1(C)CC[C@H](O)C(C)(C)[C@@H]1CC3,inhibition,[2],Active
same,inhibition,[3],Active
same,inhibition,[4],Active
same,inhibition,[5],Active
C[C@H](CCCC(C)(C)O)[C@H]1CC[C@H]2[C@@H]3CC=C4C[C@@H](O)CC[C@]4(C)[C@H]3CC[C@]12C,inhibition,[6],inactive
same,inhibition,[3],Active
same,inhibition,[7],inactive
same,inhibition,[8],inactive
same,Activity,[9],Toxic
same,inhibition,[10],inactive
same,Activity,HeLa,Toxic
same,inhibition,[11],inactive
same,inhibition,[12],inactive
O=C(O)COc1nn(Cc2ccccc2)c2ccccc12,inhibition,[1],inactive
O=C1O[C@H]([C@@H](O)CO)C([O-])=C1O.[Na+],inhibition,[1],inactive
